T cruzi growth-1 – T. cruzi intracellular proliferation inhibitors, primary screen, cell-based, beta-gal Tulahuen parasites, NIH3T3 host, luminescence. T. cruzi beta-gal in NIH3T3, GalScreen luminescence, 90 h. inhibition, % at 8.34 µM. hit rate 5.9% among 77,000. AID 624255, 2012;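 active = mean inhibition above about 93%, with at least 55% of replicates each passing it, limit read from the data, passing the limit was not always enough; inconclusive = only one of those two conditions holds; inactive = neither condition holds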
IDH1 mut inh – inhibitors of IDH1 R132H reductase, primary screen, biochemical, plate reader, single point. Isocitrate dehydrogenase [NADP] cytoplasmic (Homo sapiens), O75874. diaphorase/resazurin fluorescence, 60 min. inhibition, % at 10 µM. hit rate 0.18% among 70,000. AID 624101, 2012; in the data active = inhibition above about 34%; inconclusive = no clear call, values can overlap the other calls; inactive = below about 11%;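 note: 0% = DMSO and 100% = no enzyme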
GASC1 inh – inhibitors of GASC-1 (KDM4C) histone demethylase, primary screen, biochemical, single concentration HTS | hit rate 0.15% among 96,000 | Lysine-specific demethylase 4C (Homo sapiens), Q9H3R0 | inhibition, % at 12.5 µM | GST-KDM4C 2-372, H3K9me3 peptide, LANCE TR-FRET | AID 720574, 2013;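 active = mean replicate inhibition above about 25%, with at least 55% of replicates also reaching it, limit read from the data, passing the limit was not always enough; inconclusive = only one of those two conditions met; inactive = neither condition met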
Target sequence (Q9H3R0 2-372 limits assumed): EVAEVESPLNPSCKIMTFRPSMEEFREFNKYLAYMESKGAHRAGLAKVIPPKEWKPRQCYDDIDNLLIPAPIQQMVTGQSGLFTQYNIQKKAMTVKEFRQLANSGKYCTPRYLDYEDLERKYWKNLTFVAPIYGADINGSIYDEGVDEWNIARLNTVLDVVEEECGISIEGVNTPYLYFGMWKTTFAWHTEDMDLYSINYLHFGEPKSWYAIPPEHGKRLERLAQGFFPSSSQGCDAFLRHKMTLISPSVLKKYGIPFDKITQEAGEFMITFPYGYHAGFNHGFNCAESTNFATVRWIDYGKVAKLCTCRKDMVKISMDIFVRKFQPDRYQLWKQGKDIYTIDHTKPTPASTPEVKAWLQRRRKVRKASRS
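System: N-terminal GST-fused human GASC-1 (KDM4C) fragment, residues 2-372 / Amount: 10 nM GST-KDM4C in enzyme reaction / Also added: H3K9me3 peptide with Fe(II)/2OG / Times: 30 min demethylation and 1 h detection at room temperature / Signal: LANCE TR-FRET / Read-out basis: Fall in 671/618 emission ratio as inhibition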
T cruzi growth-2 – T. cruzi intracellular proliferation inhibitors, confirmation, cell-based, NIH3T3 host, beta-gal parasite, luminescence, cherry-pick; shares compounds with T cruzi growth-1; T. cruzi beta-gal in NIH3T3, GalScreen luminescence, 90 h; inhibition, % at 8.35 µM; hit rate 72% among 5,600;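 active = mean replicate inhibition above about 95% and at least 55% of replicates individually reaching it, limit read from the data; inconclusive = only one of the two criteria is met; inactive = neither criterion is met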
T cruzi growth-3 – inhibitors of intracellular T. cruzi replication, confirmation, NIH3T3 host cells, beta-gal parasites, cherry-pick, set 2; inhibition, % at 2.09 µM; AID 651740, 2012; T. cruzi beta-gal in NIH3T3, GalScreen luminescence, 90 h; shares compounds with T cruzi growth-1; hit rate 21% among 5,600;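 active = mean inhibition above about 95%, with at least 55% of replicates also reaching it, limit read from the data; inconclusive = meets just one of the two conditions; inactive = meets neither condition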;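 note: plate controls were neutral control median for no effect and positive control median for full effect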
NIH3T3 tox – cytotoxicity in mouse NIH/3T3 fibroblasts, confirmation, cytotoxicity control for T. cruzi proliferation inhibitor project, cell-based, cherry-pick, single point; shares compounds with T cruzi growth-1; AID 651742, 2012; hit rate 14% among 5,600; NIH/3T3 viability, CellTiter-Glo ATP luminescence, 90 h; cytotoxicity (signal decrease), % at 8.35 µM;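 active = mean signal decrease across replicates above about 35% based on untreated-well scatter, with enough replicates individually passing, limit read from the data; inconclusive = no rule stated though some were filed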;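 note: 0% = median of neutral control wells and 100% = median of positive control wells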
3T3 cytotox 2 – NIH/3T3 fibroblast cytotoxicity, confirmation, cytotoxicity control, cell-based, cherry-pick, single point, set 2 | shares compounds with T cruzi growth-1 | NIH/3T3 viability, CellTiter-Glo ATP luminescence, 90 h | inhibition, % at 24.9 µM | hit rate 56% among 5,600 | AID 651744, 2012;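 active = mean loss of cell viability signal at or above a set limit, and enough replicates individually reaching it; inconclusive = meets only the mean limit or only the replicate share; inactive = meets neither condition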;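 note: 0% = median of neutral control wells and 100% = median of positive control wells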
Numbers without * were called inactive; u = inconclusive; x = no result given. This is one part of a sample in which hits are shown more often than they occur.

SMILES | T cruzi growth-1 | IDH1 mut inh | GASC1 inh | T cruzi growth-2 | T cruzi growth-3 | NIH3T3 tox | 3T3 cytotox 2
c1coc(-c2nn3c(C4COc5ccccc5O4)nnc3s2)c1 (stereo not given) | x | 0 | x | x | x | x | x
C[C@@H]1CN([C@H](C)CO)C(=O)c2cc(C#Cc3cccc(F)c3)cnc2O[C@H]1CN(C)C(=O)c1ccccc1F | 104* | -5 | 0 | 106* | 44 | 43* | u
CC(=O)NC[C@@H]1[C@@H](c2ccc(C3=CCCCC3)cc2)[C@@H](CO)N1C(=O)NC(C)C | 57 | x | 1 | x | x | x | x
C[C@@H]1CN([C@@H](C)CO)S(=O)(=O)c2ccc(C#CCN(C)C)cc2O[C@@H]1CN(C)Cc1ccc(F)cc1 | 61 | 0 | 4 | x | x | x | x
COC(=O)c1ccccc1NC(=O)CNC(=O)c1ccccc1F | x | 0 | x | x | x | x | x
CN(C)C(=O)c1cccc(-c2ccc([C@H]3[C@@H](CO)N4CCCCN(Cc5cccnc5)C[C@@H]34)cc2)c1 | 101* | x | 0 | u | 88 | -10 | -15
N#C[C@@H]1[C@@H](c2ccc(C3=CCCCC3)cc2)[C@H](CO)N1C(=O)NC1CCCC1 | x | x | -1 | x | x | x | x
C[C@H]1CN([C@@H](C)CO)C(=O)Cc2cc(NC(=O)Cc3ccccc3)ccc2O[C@@H]1CN(C)Cc1ccc(C(F)(F)F)cc1 | 120* | 0 | 13 | 112* | 92 | -5 | 98*
C[C@@H]1CN([C@@H](C)CO)S(=O)(=O)c2ccc(C#CC(C)(C)O)cc2O[C@@H]1CN(C)Cc1ccc(-c2ccccc2)cc1 | 121* | -4 | 1 | 93 | 115* | 5 | 103*
COc1ccc(C#Cc2ccc3c(c2)[C@@H]2[C@@H](CCN2C(=O)C2CCC2)[C@@H](CO)N3)cc1 | x | x | 4 | x | x | x | x
Cc1ccc(C2CC(=O)NC(SCC(=O)OC(C)C)=C2C#N)cc1 (stereo not given) | x | -1 | x | x | x | x | x
O=C(O)CCCCCCC(=O)N/N=C/c1cccnc1 | x | 0 | x | x | x | x | x
Cc1ccccc1S(=O)(=O)N1CC[C@H]2[C@H](CO)Nc3ccc(-c4ccc(F)cc4)cc3[C@H]21 | 25 | x | 0 | x | x | x | x
C[C@H](CO)N1C[C@H](C)[C@@H](CN(C)S(C)(=O)=O)Oc2cc(C#Cc3ccc(F)cc3)ccc2S1(=O)=O | 106* | -7 | -1 | 109* | 64 | 6 | 52*
Cc1nn(C(C)(C)C)c(OC(=O)c2ccc(Cl)cc2)c1S(=O)(=O)c1ccccc1 | x | 0 | x | x | x | x | x
CC(C)CC#Cc1cnc2c(c1)C(=O)N([C@@H](C)CO)C[C@@H](C)[C@H](CN(C)S(C)(=O)=O)O2 | 41 | -5 | 1 | x | x | x | x
COc1cccc(S(=O)(=O)Nc2ccc3c(c2)OC[C@H](C)N(Cc2ccccc2F)C[C@@H](C)[C@H](OC)CN(C)C3=O)c1 | 23 | 0 | 1 | x | x | x | x
Cc1ccc(S(=O)(=O)N(C)C[C@H]2OCCCC[C@@H](C)Oc3ccc(NC(=O)c4ccccc4)cc3C(=O)N([C@@H](C)CO)C[C@H]2C)cc1 | 11 | x | 19 | x | x | x | x
C[C@@H]1CN([C@H](C)CO)C(=O)CCCn2cc(nn2)CO[C@@H]1CN(C)C(=O)Cc1ccccc1 | 33 | 2 | 1 | x | x | x | x
CCCC#Cc1ccc([C@H]2[C@H](CO)N3CCCCN(Cc4cccnc4)C[C@@H]23)cc1 | 115* | x | 1 | 108* | 69 | -15 | 90*
O=C(CSc1nnnn1-c1ccccc1)Nc1ccc(Cl)cc1O | x | 0 | x | x | x | x | x

Screening results: PubChem, Broad Institute
